Sampled rows, rich in hits. Any-hit rate of the full collection: about 1.7%.
core dimer inh: inhibitors of HCV core protein dimerization, primary screen, biochemical, TR-FRET, high-throughput | AID 1899, 2009 | 300,000 tested, 0.33% active | inhibition, % at 5 µM | TR-FRET GST/Flag-core106 dimerization, 1536-well;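 active = inhibition above the mean of all tested compounds plus 3 SD, set per screening campaign, cut at about 45% in these data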
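Assay system: tagged HCV core106 pair (GST and Flag); medium: KF-containing HEPES buffer, pH 7.45, DTT, CHAPS, BSA; also added: Eu donor and XL665 acceptor anti-tag antibodies; dosing: 5 µM single dose; timing: compound-protein-antibody incubation 4 h at 22.5 °C; signal: TR-FRET 671 and 617 nm emission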
ZTA counter: ZTA (EBV) inhibition in EBNA-1 counter-screen; ZTA-DNA binding, fluorescence polarization; P03206; AID 2234; inhibition, % at 11 µM; 320,000 tested, 0.15% active; in the data active = inhibition above about 33%
Target sequence (P03206 whole entry, looked up): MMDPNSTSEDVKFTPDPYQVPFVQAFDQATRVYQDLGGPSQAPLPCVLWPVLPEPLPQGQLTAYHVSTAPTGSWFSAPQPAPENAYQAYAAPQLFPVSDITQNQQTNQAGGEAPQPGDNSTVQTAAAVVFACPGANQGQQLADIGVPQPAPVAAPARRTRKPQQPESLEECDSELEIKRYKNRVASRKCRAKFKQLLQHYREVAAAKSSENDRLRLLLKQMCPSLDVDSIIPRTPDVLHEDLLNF
EBV gp42 block: Epstein-Barr virus gp42 inhibitors, primary screen, biochemical, uHTS, fluorescence polarization. Fluorescence polarization binding assay, mP read-out. inhibition, % (tested at 21.74 µM). 220,000 tested, 0.42% active; in the data active = inhibition above about 50%
Target sequence (Q1HVG2 whole entry, looked up): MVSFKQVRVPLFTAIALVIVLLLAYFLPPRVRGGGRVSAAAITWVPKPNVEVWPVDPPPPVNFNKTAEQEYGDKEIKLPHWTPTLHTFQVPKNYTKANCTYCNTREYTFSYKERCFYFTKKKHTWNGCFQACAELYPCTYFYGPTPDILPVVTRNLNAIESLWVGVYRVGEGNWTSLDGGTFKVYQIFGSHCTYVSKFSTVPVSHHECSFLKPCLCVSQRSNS
MEX-5 binding: MEX-5 zinc finger RNA-binding disruptors – biochemical, C. elegans, fluorescence polarization, MLPCN library, primary screen. Zinc finger protein mex-5 (Caenorhabditis elegans), Q9XUB2. MEX-5/FITC-TCR2 RNA binding; active compounds read low. activity score (negative = inhibition of binding), % at 10 µM. 300,000 tested, 0.38% active;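 active = inhibition past about -25% in most replicates, and total fluorescence under double the plate's negative control median, limit read from the data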;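 also: 0% = DMSO and -100% = 5 µM competing unlabeled TCR2 RNA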
EBNA-1 inh: EBNA-1 DNA-binding inhibitors, primary screen, biochemical, fluorescence polarization; 300,000 tested, 0.34% active; inhibition, % at 14.8 µM; AID 1950, 2009; in the data active = inhibition above about 28%
HCV NS3 hel inh: inhibitors of HCV NS3 helicase, primary screen, biochemical, Cy5 molecular beacon fluorescence. Hepatitis C virus NS3 helicase. NS3 helicase DNA unwinding. inhibition, % at 10.9 µM. 290,000 tested, 0.56% active;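 active = inhibition above the mean of all tested compounds plus 3 SD, set per campaign, cut at about 35% in these data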;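 also: 0% = DMSO wells and 100% = thioflavine S control wells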
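Test system: hepatitis C virus NS3 helicase domain fragment enzyme. Also added: annealed dual-labelled DNA beacon duplex, ATP-started. Timing: 60 min unwinding reaction at 25 °C after ATP addition. Technique: Cy5 fluorescence. Measure: % inhibition of unwinding.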
NS3 helicase cf: HCV NS3 helicase inhibitors, retest, confirmation, biochemical, Cy5 molecular beacon fluorescence, triplicate; 1,600 tested, 31% active; inhibition, % at 10.9 µM; shares compounds with HCV NS3 hel inh; NS3 helicase DNA unwinding;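 active = inhibition above the mean of all tested compounds plus 3 SD, cutoff set per campaign, cut at about 36% in these data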
DNA FID counter: compounds displacing fluorescent DNA intercalator, artefact control for HCV NS3 helicase inhibitor project, biochemical, FID fluorescence, triplicate. shares compounds with HCV NS3 hel inh. AID 1945, 2009. inhibition, % at 7.9 µM. DNA fluorescent intercalator displacement. 1,600 tested, 4% active; in the data active = inhibition above about 37%;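 also: 0% = vehicle and 100% = reference compound; higher means more displacement of ethidium bromide from the DNA hairpin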
DNA FID DR: compounds displacing fluorescent intercalator from DNA, dose response, counter-screen for HCV NS3 helicase inhibitor project, biochemical, fluorescence. shares compounds with HCV NS3 hel inh. fluorescent intercalator displacement from DNA. IC50, µM. 120 tested, under 10 active. AID 2172, 2009; call rule not given here
Starred values were filed as active, the others as inactive.

CCCC(=O)NC(c1ccc(Cl)cc1Cl)c1ccc2cccnc2c1O (stereo unspecified) was read as core dimer inh 3.4, ZTA counter -1.8, MEX-5 binding -0.6, EBNA-1 inh -2.8 and HCV NS3 hel inh 5.1.
Screening CC1Cc2c([nH]c3ccccc23)C(=O)N1 (stereo unspecified) returned core dimer inh 0.5, ZTA counter 3.6, MEX-5 binding 1.0, EBNA-1 inh -8.2 and HCV NS3 hel inh -4.4.
C#CCOc1ccc(/C=C2/C(=O)NN(c3ccc(F)cc3)C2=O)cc1OC was read as core dimer inh 7.2, ZTA counter -0.9, MEX-5 binding -1.2, EBNA-1 inh -11.0, HCV NS3 hel inh 38.5*, NS3 helicase cf 7.3 and DNA FID counter 18.6.
`COc1ccccc1OCc1nnc(SCC(=O)N2CCCCC2)o1` gave MEX-5 binding -1.4 and HCV NS3 hel inh 5.5.
`COc1ccc(NC(=O)CSc2nc3ncccc3[nH]2)cc1OC` gave core dimer inh -0.9, ZTA counter 4.4, EBV gp42 block 1.0, MEX-5 binding -3.4, EBNA-1 inh -5.0 and HCV NS3 hel inh 1.1.
`CNc1ccccc1C(=O)OC` gave core dimer inh 2.3, ZTA counter -6.3, EBV gp42 block -23.1, MEX-5 binding -1.0 and EBNA-1 inh 2.5.
Cn1c2ccccc2c2cc(/C=N/NC(=O)c3cc(O)ccc3O)ccc21 was read as core dimer inh 37.8, ZTA counter 2.4, MEX-5 binding 1.1, EBNA-1 inh -2.3, HCV NS3 hel inh 69.4*, NS3 helicase cf 24.5 and DNA FID counter 12.4.
For O=C(O)c1ccc(Cl)c2c1C1C=CCC1C(c1ccccn1)N2 (stereo unspecified) the results were core dimer inh 11.1, ZTA counter 31.5, EBV gp42 block 27.6, MEX-5 binding -67.5*, EBNA-1 inh 13.5, HCV NS3 hel inh 62.6*, NS3 helicase cf 75.2* and DNA FID counter 6.8.
For CCOC(=O)c1c(NC(=O)C2C3CCC(O3)C2C(=O)O)sc2c1CCC(CC)C2 (stereo unspecified) the results were core dimer inh 11.3, ZTA counter 8.6, EBV gp42 block 13.6, MEX-5 binding -0.3, EBNA-1 inh -5.8 and HCV NS3 hel inh 30.0.
For CCOC(=O)c1c(NC(=O)C2C3C=CC(C3)C2C(=O)O)sc2c1CCC(CC)C2 (stereo unspecified) the results were core dimer inh 9.5, ZTA counter 14.3, EBV gp42 block 10.7, MEX-5 binding 3.0, EBNA-1 inh -1.4, HCV NS3 hel inh 39.4*, NS3 helicase cf 83.6* and DNA FID counter -35.0.
COc1cc(C2C(C(=O)c3cccs3)=C(O)C(=O)N2c2cc(C)on2)ccc1O (stereo unspecified) was read as core dimer inh 1.8, ZTA counter 10.6, EBV gp42 block -0.2, MEX-5 binding -6.1, EBNA-1 inh 7.5, HCV NS3 hel inh 44.6*, NS3 helicase cf -3.3 and DNA FID counter 36.8*.
Screening O=C(CCN1C(=O)C2C3CCC(C3)C2C1=O)Nc1ccc(F)cc1 (stereo unspecified) returned MEX-5 binding -3.4 and HCV NS3 hel inh 11.7.
Screening NNS(=O)(=O)c1ccc(Sc2ccccn2)c([N+](=O)[O-])c1 returned core dimer inh 1.1, ZTA counter 13.6, EBV gp42 block -14.1, MEX-5 binding -2.8, EBNA-1 inh -3.8 and HCV NS3 hel inh 2.1.
`CC(C)c1ccc(NC(=O)c2ccccc2NC(=O)C2CCCCC2C(=O)O)cc1` (stereo unspecified) gave MEX-5 binding 2.2, HCV NS3 hel inh 44.9*, NS3 helicase cf 48.3* and DNA FID counter -51.6.
CC1CCCC2(C1)NC(=S)c1c(sc3c1CCCC3)N2 (stereo unspecified) was read as core dimer inh 52.7*, ZTA counter -18.7, EBV gp42 block -11.5, MEX-5 binding -1.4, EBNA-1 inh 2.6, HCV NS3 hel inh 36.4*, NS3 helicase cf 1.3 and DNA FID counter 10.2.
`Cc1c(NC(=O)CN2C(=O)NC(C)(c3ccccc3)C2=O)c(=O)n(-c2ccccc2)n1C` (stereo unspecified) gave core dimer inh -2.1, ZTA counter 1.0, EBV gp42 block 9.3, MEX-5 binding 1.3, EBNA-1 inh 14.9 and HCV NS3 hel inh -14.4.
Screening CCCCCCCC(=O)N/N=C/c1ccc([N+](=O)[O-])o1 returned core dimer inh 3.4, ZTA counter 0.4, EBV gp42 block -15.2, MEX-5 binding -0.9, EBNA-1 inh 4.8, HCV NS3 hel inh 39.2*, NS3 helicase cf -21.1 and DNA FID counter 3.8.
For CCn1cc(CNC(=O)c2ccc(Cl)c([N+](=O)[O-])c2)c(C)n1 the results were core dimer inh 1.8, ZTA counter -0.4, EBV gp42 block -10.0, MEX-5 binding -1.6, EBNA-1 inh 4.1, HCV NS3 hel inh 36.0*, NS3 helicase cf -13.3 and DNA FID counter 1.2.
COc1ccc(C(=O)CC(=O)C(=O)Nc2ccccc2)cc1 was read as core dimer inh 2.7, ZTA counter -12.3, MEX-5 binding 1.0, EBNA-1 inh -9.0 and HCV NS3 hel inh 21.1.
`COc1ccccc1NS(=O)(=O)c1ccc(C)c(C(=O)NCC2(N(C)C)CCCCC2)c1` gave ZTA counter -5.4.
`O=C(CSc1nnc(NC(=O)c2ccccc2F)s1)NCc1ccco1` gave core dimer inh -3.4, ZTA counter 2.0, MEX-5 binding 0.6, EBNA-1 inh -3.9 and HCV NS3 hel inh 4.4.
For Nn1c(Cc2cccc3ccccc23)nnc1SCc1c(Cl)cccc1Cl the results were core dimer inh 5.7, ZTA counter 3.9, EBV gp42 block -4.3, MEX-5 binding 0.4, EBNA-1 inh 3.0, HCV NS3 hel inh 60.5*, NS3 helicase cf -9.3 and DNA FID counter -27.0.
`CCCc1cc(=O)oc2cc(OCC(=O)NC(Cc3ccc(Cl)cc3)C(=O)O)ccc12` (stereo unspecified) gave core dimer inh 6.3, ZTA counter -10.8, MEX-5 binding -0.4, EBNA-1 inh 5.0 and HCV NS3 hel inh 5.3.
